According to ChEMBL document CHEMBL5046274, “Identification and Optimization of Novel Small-Molecule Cas9 Inhibitors by Cell-Based High-Throughput Screening” (J Med Chem, 2022):
One block for each compound: values may come before it. The source made the active and inactive calls. The calls are words filed in the database; no cut-off is given here.

Key:
[1] = Inhibition of Streptococcus pyogenes Cas9 by Cas9 cleavage assay
Summary of the method: (§1)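 Recombinant SpyCas9 (5 nM) preincubated with compound in DMSO (final 5% v/v) for 15 min at 37 °C in PBS + 10 mM MgCl2 + 0.02% Triton X-100. Then 6 nM preformed crRNA/tracrRNA gRNA for 5 min, then 1 nM PCR-amplified target DNA for 30 min. Quenched with proteinase K, run on a 1% agarose gel, bands quantified by densitometry. Run in triplicate; IC50 from a four-parameter logistic fit.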

[2] = system: Streptococcus pyogenes; test: Inhibition of Streptococcus pyogenes Cas9 assessed as inhibition of Csp9:gRNA complex formation
[3] = system: Streptococcus pyogenes; test: Inhibition of Streptococcus pyogenes Cas9 assessed as inhibition of Csp9:gRNA complex formation at 200 uM by EMSA assay
Summary of the method: (§2)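 EMSA in PBS + 10 mM MgCl2 + 0.02% Triton X-100. Compound incubated with 200 nM apo-SpyCas9 for 5 min at 37 °C, then 200 nM Atto550-labelled crRNA/tracrRNA gRNA added for 15 min. Complexes resolved on a 6% TBE gel and visualised by fluorescence.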

[4] = system: Streptococcus pyogenes; test: Inhibition of Streptococcus pyogenes apo-Cas9 assessed as inhibition of Csp9:gRNA complex formation at 10 to 200 uM by EMSA assay; settings: dose 10-200 µM; summary of the method: as §2
[5] = system: Streptococcus pyogenes; test: Binding affinity to Streptococcus pyogenes Cas9 by 1D 1H-NMR-WaterLOGSY spectrum analysis
Summary of the method: (§3)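 NMR ligand-binding on apo-SpyCas9 with standard pulse sequences. For WaterLOGSY, bound ligands give signals of opposite (negative) phase to non-binders. Alanine is added to the cocktail at the ligand concentration as a phasing reference.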

[6] = system: Streptococcus pyogenes; test: Binding affinity to Streptococcus pyogenes Cas9 by 1H-19F-(CPMG)-NMR analysis; summary of the method: as §3
[7] = system: Streptococcus pyogenes; test: Inhibition of Streptococcus pyogenes Cas9 assessed as inhibition of Csp9:gRNA complex formation at 200 to 500 uM; settings: dose 200-500 µM
[8] = system: Streptococcus pyogenes; test: Inhibition of Streptococcus pyogenes Cas9 at 500 microM by Cas9 cleavage assay; summary of the method: as §1
[9] = system: Streptococcus pyogenes; test: Inhibition of Streptococcus pyogenes Cas9 at 200 microM by Cas9 cleavage assay; summary of the method: as §1

IC50 [1]: 189 µM
SMILES: Cc1cc(NS(=O)(=O)c2ccc(-c3ccccc3)cc2)no1

inhibition [2]: Active
inhibition [3]: Active
inhibition [4]: Active
IC50 [1]: 7.02 µM
Activity [5]: Active
Activity [6]: Active
SMILES: Cc1cc(NS(=O)(=O)c2cc(-c3ccc(Cl)c(Cl)c3)cc(C(F)(F)F)c2)no1

IC50 [1]: 28 µM
SMILES: CC1CCN(C(=O)c2cccc(-c3ccccc3)c2)CC1

IC50 [1]: 14 µM
SMILES: Cc1cc(NS(=O)(=O)c2cccc(-c3ccc(Cl)c(Cl)c3)c2)no1

IC50 [1]: 246 µM
inhibition [7]: Active
Activity [8]: Active
SMILES: Cc1cc(NS(=O)(=O)c2cc(-c3nc(C)c(C(=O)N4CCC(C)CC4)s3)n(C)c2C)no1

Activity [9]: inactive
SMILES: Cc1ccnc(NS(=O)(=O)c2cc(-c3nc(C)c(C(=O)N4CCC(C)CC4)s3)n(C)c2C)c1

Activity [8]: Active
SMILES: Oc1c(C(c2ccccn2)N2CCC(Cc3ccccc3)CC2)cc(Cl)c2cccnc12 (configuration not stated)

IC50 [1]: 129 µM
SMILES: Cc1cc(NS(=O)(=O)c2cccc(-c3ccccc3)c2)no1

IC50 [1]: 223 µM
SMILES: Cc1cc(NS(=O)(=O)c2ccc(-c3cccc(C(=O)N4CCC(C)CC4)c3)cc2)no1

IC50 [1]: 28 µM
SMILES: CC1CCN(C(=O)c2cccc(-c3ccc(C(F)(F)F)cc3)c2)CC1
